ALR H2O2 inh: human ALR oxidase inhibition via reduced H2O2. P55789. purified ALR, DTT oxidation, H2O2 HRP-luminol luminescence. inhibition, % (concentration not given with the values). hit rate 3.8% among 290,000;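 active = mean replicate inhibition above about 79%, with every replicate also reaching it, limit read from the data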
NALP1 inh: blocks the NALP1 inflammasome reconstituted in yeast; S. cerevisiae NALP1/ASC/caspase-1 growth, X-gal OD620, 72 h; inhibition, % at 10 µM; hit rate 0.61% among 280,000; AID 2071; in the data active = inhibition mostly above about 24%, no sharp cut-off; inactive = mostly below about 32%
Calb FLC: affects C. albicans growth with fluconazole | C. albicans CaCi-2 (fluconazole-resistant clinical isolate) + fluconazole, Alamar Blue growth, 48 h | growth inhibition, % (concentration not given with the values) | hit rate 0.57% among 300,000 | AID 1979;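 active = growth inhibition above about 58% in most replicates, limit read from the data, passing the limit was not always enough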;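 note: all wells also contain fluconazole at 8 µg/ml as a sub-toxic cotreatment; 0% = median of DMSO wells and 100% = median of geldanamycin control wells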
ATG4B inh: inhibitors of human ATG4B cysteine protease | ATG4B cleavage of LC3-PLA2, NBD-HPC fluorescence, 1 h | inhibition, % at 8.33 µM | hit rate 0.51% among 340,000; in the data active = inhibition above about 40%
NLRP3 yeast inh: inhibitors of NALP3 inflammasome in yeast. Yeast reconstituted NLRP3/ASC/caspase-1, beta-gal luminescence, 24 h. inhibition, % at 10 µM. hit rate 0.39% among 330,000;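 active = inhibition of 50% or more; inactive = inhibition below 50%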;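 note: plate controls were induced DMSO wells for no effect and uninduced yeast grown without galactose for full effect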
UCH37 inh: human UCH37 deubiquitinating enzyme inhibition; Q9Y5K5; purified proteasome/UCH37, Ub-AMC cleavage fluorescence; inhibition, % (test concentration not listed); hit rate 0.33% among 330,000;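 active = mean inhibition over replicate wells above about 20%, limit read from the data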;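 note: 0% = compound-free wells with enzyme and 100% = wells lacking proteasome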
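System: Proteasome-associated human UCH37 deubiquitinase; Input: 0.15 nM proteasome in added enzyme buffer; Also added: Ub-AMC substrate from 1 µM stock; Incubation: 30 min compound-proteasome preincubation then 25 min substrate reaction, room temperature; Detection: fluorescence, ex 355 nm, em 460 nm; Read-out: % inhibition of Ub-AMC cleavage fluorescence; Benchmarks: no-proteasome and no-compound wells.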
UCH37 reconfirm: reconfirmed inhibitor of human deubiquitinase UCH37; inhibition, % at 20 µM; AID 624100; shares compounds with UCH37 inh; hit rate 27% among 480; Proteasome-bound UCH37, Ub-AMC cleavage fluorescence;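 active = average inhibition over replicates above about 50%, so the earlier screening hit is confirmed, limit read from the data; inactive = the rest, counted as false positives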;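 note: based on cleavage rate fitted by regression over a 30 min kinetic read; 0% = proteasome plus Ub-AMC and 100% = Ub-AMC without proteasome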
The depositor's hits bear a star; . = not tested or not shown. The list is not random: actives were taken first. Their share in the collection is about 4.8%.

SMILES	ALR H2O2 inh	NALP1 inh	Calb FLC	ATG4B inh	NLRP3 yeast inh	UCH37 inh	UCH37 reconfirm
Cc1cccc(C(=O)N2CCCCCC2)c1	-4	14	-8	-1	20	28	42
O=C(COC(=O)c1ccc([N+](=O)[O-])s1)NCCc1ccccc1	-14	.	.	-12	23	81*	14
O=c1[nH]c(Nc2ccccc2)cc2cc(Br)ccc12	-1	.	4	36	-13	44*	19
COC1=C(c2ccccc2)C(=O)c2ccccc2C1=O	-60	41	.	-10	-21	27*	33
Cc1cc(Cl)ccc1NC(=O)CN1C(=O)NC2(CCCC2)C1=O	.	1	-24	-10	9	0	.
CC1CCCCC1NC(=O)COC(=O)c1ccc([N+](=O)[O-])o1 (configuration not stated)	.	.	.	7	16	30*	1
Cc1ccc(S(=O)(=O)N(CC(=O)Nc2ccccc2C(=O)O)c2ccccc2C)cc1	-2	4	1	11	-3	.	.
COc1ccc(-c2cn3ccccc3n2)cc1[N+](=O)[O-]	7	30	11	2	5	46*	10
O=C(Cn1cnc2ccccc2c1=O)NN=Cc1ccc(Br)cc1	.	.	.	.	.	3	.

Source: PubChem BioAssay (several laboratories)
